Assay results: article PMC12467390 (ACS infectious diseases, 2025)
≈ marks a conversion by molar mass, not a printed value. Read-outs that look alike come from different tables or passages of the source.

Tests used:
TetX6 = TetX6 (Chryseobacterium oncorhynchi, UniProt A0A316WTJ0); type: biochemical; conditions: dark; no pre-incubation; none detected = no inhibition up to 2.5 mM
Tet50 = Tet50 (Unknown prokaryotic organism, UniProt A0A059WYP6); test: Steady-state TC consumption assay; type: biochemical; conditions: for Apparent decay constant of IC50 versus pre-incubation time: Tet50
[1] = molecular target: 4-hydroxybenzoate-3-monooxygenase (PHBH) (Pseudomonas fluorescens, UniProt P00438); test: PHBH NADPH consumption assay; type: biochemical
In short: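 PHBH came from a codon-optimized pobA gene expressed in E. coli: grown at 37 °C in LB with kanamycin, induced with 1 mM IPTG at 15 °C for 12–15 h. It was purified by imidazole elution at pH 8.0 and dialyzed overnight. Activity was measured with para-hydroxybenzoic acid as substrate, following NADPH consumption at A340. Time-dependence was assessed by pre-incubating inhibitor with enzyme for varying times before starting the reaction.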

TetX7 [2] = test: Steady-state TC consumption assay; type: biochemical; conditions: dark; for Apparent IC50 Values, TetX7: no pre-incubation, none detected = no inhibition up to 2.5 mM; for Time-dependence of TetX7 inhibition: pre-incubation 0-240 min
[3] = system: E. coli DH5αZ1 empty vector (pZE24); test: MIC by broth microdilution, empty vector control; type: cell-based; conditions: for MIC: Escherichia coli; for MIC, Empty, + TC: presence of 8 μg/mL TC
[4] = system: E. coli DH5αZ1 expressing TetX7 from pZE24; test: MIC by broth microdilution, TetX7::pZE24; type: cell-based; conditions: for MIC, TetX7, + TC: presence of 8 μg/mL TC
[5] = system: E. coli DH5αZ1 expressing Tet50 from pZE24; test: MIC by broth microdilution, Tet50::pZE24; type: cell-based; conditions: Escherichia coli, read-out: MIC, Tet50, − TC
TetX7 [6] = test: Reversibility of TetX7 inhibition by exhaustive dialysis; type: biochemical; conditions: 60 min pre-incubation in the dark; dialysis at 4 °C
[7] = system: E. coli DH5αZ1 empty vector (pZE24); conditions: aTC alone; empty vector control; ref [28],[30],[31]; cited from earlier work
[8] = system: E. coli DH5αZ1 expressing Tet50 from pZE24; conditions: aTC alone, ref [28],[30],[31]; cited from earlier work
[9] = system: E. coli DH5αZ1 expressing TetX7 from pZE24; conditions: aTC alone, ref [28],[30],[31]; cited from earlier work
[10] = system: E. coli DH5αZ1 expressing TetX7 or Tet50; conditions: TC at 8 μg/mL; resistant strains; ref [28],[30],[31]; cited from earlier work
[11] = dark, compounds 1 and 2 up to 2.5 mM
[12] = shielded from light, pre-incubation 0-240 min

Tet50, sequence (A0A059WYP6 whole entry): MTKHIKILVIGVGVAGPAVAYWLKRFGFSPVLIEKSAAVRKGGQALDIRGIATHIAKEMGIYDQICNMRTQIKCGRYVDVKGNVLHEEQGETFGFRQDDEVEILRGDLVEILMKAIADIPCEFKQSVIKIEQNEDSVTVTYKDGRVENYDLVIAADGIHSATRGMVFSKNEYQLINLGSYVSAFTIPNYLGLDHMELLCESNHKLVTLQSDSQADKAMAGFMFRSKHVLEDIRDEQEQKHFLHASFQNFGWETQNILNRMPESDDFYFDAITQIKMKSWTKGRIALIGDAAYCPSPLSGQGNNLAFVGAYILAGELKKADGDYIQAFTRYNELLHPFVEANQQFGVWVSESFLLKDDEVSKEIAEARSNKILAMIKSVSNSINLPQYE
4-hydroxybenzoate-3-monooxygenase (PHBH), sequence (P00438 whole entry): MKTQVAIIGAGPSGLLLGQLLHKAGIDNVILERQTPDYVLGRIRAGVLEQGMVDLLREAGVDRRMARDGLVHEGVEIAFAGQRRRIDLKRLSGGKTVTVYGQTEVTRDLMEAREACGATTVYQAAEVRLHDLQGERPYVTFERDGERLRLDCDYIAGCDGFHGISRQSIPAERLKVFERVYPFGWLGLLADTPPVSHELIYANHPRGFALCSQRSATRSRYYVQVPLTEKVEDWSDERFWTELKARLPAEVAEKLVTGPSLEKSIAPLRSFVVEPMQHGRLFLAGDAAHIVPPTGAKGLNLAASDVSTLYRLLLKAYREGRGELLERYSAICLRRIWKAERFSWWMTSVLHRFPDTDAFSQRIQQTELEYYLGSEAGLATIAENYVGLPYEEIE

SMILES | Time-dependence of Tet50 inhibition (Tet50; blue light irradiation) | Inhibition of PHBH [1, 11] | Time-dependence of Tet50 inhibition (Tet50; [12]) | MIC, TetX7, + TC [4] | MIC, Empty, + TC [3] | Time-dependence of TetX7 inhibition (TetX7 [2]) | further results
CC1(NCc2ccccc2)CC1 [Compound 1, N-(1-methyl)cyclopropylbenzylamine] | inhibit Tet50 in a time-dependent manner | no inhibition |  |  |  |  | Apparent IC50 Values, TetX6 (TetX6): none detected^a; Inhibition of PHBH ([1]; blue light irradiation): potent time-dependent and dose-dependent inhibition; Apparent IC50 Values, TetX7 (TetX7 [2]): none detected^a
CN(C)[C@@H]1C(O)=C(C(N)=O)C(=O)[C@@]2(O)C(O)=C3C(=O)c4c(O)cccc4[C@@](C)(O)[C@H]3C[C@@H]12 [TC, tetracycline, reference compound] |  |  |  |  |  |  | MIC ([3]; read-out: MIC of TC): 1 µg/mL
C#CCN(C)Cc1ccccc1 [Compound 2, N-methyl-N-benzyl-propargylamine] | inhibit Tet50 in a time-dependent manner | no inhibition |  |  |  |  | Apparent IC50 Values, TetX6 (TetX6): none detected^a; Inhibition of PHBH ([1]; blue light irradiation): potent time-dependent and dose-dependent inhibition; Apparent IC50 Values, TetX7 (TetX7 [2]): none detected^a
C#CCNCc1ccc2c(C)c3c(c(O)c2c1O)C(=O)[C@]1(O)C(=O)C(C(N)=O)=C(O)[C@@H](N(C)C)[C@@H]1C3.Cl [Compound 4, (4S,4aS,12aS)-4-(dimethylamino)-3,10,11,12a-tetrahydroxy-6-methyl-1,12-dioxo-9-((prop-2-yn-1-ylamino)methyl)-1,4,4a,5,12,12a-hexahydrotetracene-2-carboxamide hydrochloride] | slower time-dependent inactivation | Inhibition was detected | clear decrease in the apparent IC50 value correlating to longer enzyme–inhibitor pre-incubation times | 2 µg/mL | <1 µg/mL | did not observe any time-dependence | MIC ([3]; read-out: MIC, Empty, − TC): 32 µg/mL; Time-dependence of PHBH inhibition ([1]; dark): time-dependence was observed; MIC [5]: 32 µg/mL
C#CCN(C)Cc1ccc2c(C)c3c(c(O)c2c1O)C(=O)[C@]1(O)C(=O)C(C(N)=O)=C(O)[C@@H](N(C)C)[C@@H]1C3 [Compound 5, (4S,4aS,12aS)-4-(dimethylamino)-3,10,11,12a-tetrahydroxy-6-methyl-9-((methyl(prop-2-yn-1-yl)amino)methyl)-1,12-dioxo-1,4,4a,5,12,12a-hexahydrotetracene-2-carboxamide] | time- and light- dependent irreversible inactivation of Tet50 |  | clear decrease in the apparent IC50 value correlating to longer enzyme–inhibitor pre-incubation times | 2 µg/mL | <1 µg/mL | did not observe any time-dependence | TetX7 activity after exhaustive dialysis versus before (TetX7 [6]): reversed upon exhaustive dialysis; Apparent decay constant of IC50 versus pre-incubation time (Tet50; blue light irradiation): 0.5 ± 0.1 min⁻¹; MIC ([4]; Escherichia coli, read-out: MIC, TetX7, − TC): 64 µg/mL (≈ 126 µM)
Cc1c2c(c(O)c3c(O)c(CNC4(C)CC4)ccc13)C(=O)[C@]1(O)C(=O)C(C(N)=O)=C(O)[C@@H](N(C)C)[C@@H]1C2.Cl [Compound 3, (4S,4aS,12aS)-4-(dimethylamino)-3,10,11,12a-tetrahydroxy-6-methyl-9-(((1-methylcyclopropyl)amino)methyl)-1,12-dioxo-1,4,4a,5,12,12a-hexahydrotetracene-2-carboxamide hydrochloride] |  | Inhibition was detected | clear decrease in the apparent IC50 value correlating to longer enzyme–inhibitor pre-incubation times | 8 µg/mL | <1 µg/mL | did not observe any time-dependence | Apparent decay constant of IC50 versus pre-incubation time (Tet50; blue light irradiation): 0.9 ± 0.3 min⁻¹; MIC ([3]; read-out: MIC, Empty, − TC): 32 µg/mL; Time-dependence of PHBH inhibition ([1]; dark): time-dependence was observed
Cc1c2c(c(O)c3c(O)cccc13)C(=O)[C@]1(O)C(=O)C(C(N)=O)=C(O)[C@@H](N(C)C)[C@@H]1C2 [aTC, anhydrotetracycline] | time-dependent inhibition | Inhibition was detected | not time-dependent |  |  | did not observe any time-dependence | MIC of aTC [7]: 4 µg/mL; MIC of aTC [8]: 8 µg/mL; MIC of aTC [9]: 8 µg/mL; Inhibitor concentration that rescues growth inhibitory activity of TC [10]: ≥ 2 µg/mL
